# From ChEMBL document CHEMBL4041550, “Structure-Activity Relationship Study of QL47: A Broad-Spectrum Antiviral Agent” (ACS Med Chem Lett, 2017)
# Calls of active or inactive are those of the source. The rule behind the calls is not given here.
# Legend:
# [1] = test system: dengue virus type 2; test: Antiviral activity against Dengue virus serotype 2 strain New Guinea C infected in HuH7 cells at […] to 10 uM measured at 24 hrs post infection by focus forming assay; format: functional, cell-based; settings: Thailand/NGS-C/1944
# Outline: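 Huh7 cells infected with DENV2, then treated with compound; screened at 2 and 10 μM. Infectious virus secreted into supernatant at 24 h post-infection/treatment titrated by focus-forming assay; expressed as log-fold change relative to DMSO. IC90 (1-log10 drop in infectious progeny) from concentration range by non-linear regression; mean ± SD of experimental duplicates, n ≥ 2 repeats.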
# [2] = test system: dengue virus type 2; test: Antiviral activity against Dengue virus serotype 2 replicon harboring GVD mutant infected in HuH7 cells assessed as reduction in viral RNA translation at 2 uM measured at 6 hrs post infection by luciferase reporter gene assay relative to control; format: functional; design: scale not given: the % may be the effect or the level left
# Outline: (§1)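 Huh7 cells transfected with in vitro-transcribed nonreplicative DENV2(GVD) reporter replicon RNA, then treated immediately with compound at 2 or 10 μM. Intracellular firefly luciferase activity read 6 h post-transfection as a measure of RNA translation and expressed relative to DMSO-treated samples. Mean ± SD of experimental duplicates, n = 3 repeats.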
# [3] = test system: dengue virus type 2; test: Antiviral activity against Dengue virus serotype 2 strain New Guinea C infected in HuH7 cells assessed as reduction in log-fold change by measuring focus forming unit at 2 uM measured at 24 hrs post infection by focus forming assay relative to control; format: functional, Thailand/NGS-C/1944
# Outline: (§2)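 DENV2-infected Huh7 cells treated with compound at 2 or 10 μM. Infectious virus secreted into culture supernatants at 24 h post-infection/treatment was titred by focus-forming assay. Result expressed as log-fold change relative to DMSO treatment.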
# [4] = test system: dengue virus type 2; test: Antiviral activity against Dengue virus serotype 2 replicon harboring GVD mutant infected in HuH7 cells assessed as reduction in viral RNA translation at 10 uM measured at 6 hrs post infection by luciferase reporter gene assay relative to control; format: functional; design: scale not given: the % may be the effect or the level left; outline: as §1
# [5] = Half life in mouse hepatic microsomes at 1 uM in presence of NADPH by LC-MS/MS method; format: ADME, Microsome; settings: liver microsomes
# Outline: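 Compound incubated with mouse liver microsomes; half-life (T1/2, min) of the compound reported as a measure of metabolic stability.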
# [6] = test system: dengue virus type 2; test: Antiviral activity against Dengue virus serotype 2 strain New Guinea C infected in HuH7 cells assessed as reduction in log-fold change by measuring focus forming unit at 10 uM measured at 24 hrs post infection by focus forming assay relative to control; format: functional, Thailand/NGS-C/1944; outline: as §2
# [7] = Cytotoxicity against human HuH7 cells measured after 24 hrs by CellTiter-Glo luminescent cell viability assay; format: cell-based, Huh-7
# Outline: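 DENV2-infected Huh7 cells treated across a concentration range; cell viability read 24 h later. CC50 (50% cytotoxicity) derived by non-linear regression; mean ± SD of experimental duplicates, n ≥ 2 repeats.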
Structure (SMILES),Activity [1],Activity [2],Activity [3],Activity [4],half-life at 1 µM [5],Activity [6],CC50 at 24 h [7]
C=CC(=O)N1CCC[C@@H](n2nc(-c3ccc(Oc4ccccc4)cc3)c3c(N)ncnc32)C1,inactive,–,–,–,–,–,–
C=CC(=O)Nc1cc(-n2c(=O)ccc3cnc4ccc(-c5ccc6c(c5)OCO6)cc4c32)ccc1C,–,32%,2.8 log10FFU/ml,94%,2.7 min,4 log10FFU/ml,46 µM
C=CC(=O)Nc1cc(-n2c(=O)ccc3ccc4ccc(-c5cnn(C)c5)cc4c32)ccc1C,–,76%,4 log10FFU/ml,95%,4 min,4 log10FFU/ml,> 160 µM
C=CC(=O)Nc1cc(-n2c(=O)ccc3cnc4ccc(N5CCN(c6ccccc6)CC5)cc4c32)ccc1C,–,0%,0.1 log10FFU/ml,2%,5 min,0 log10FFU/ml,44 µM
C=CC(=O)Nc1cc(-n2c(=O)ccc3cnc4ccc(Nc5cnn(C)c5)cc4c32)ccc1C,–,23%,0 log10FFU/ml,24%,7.9 min,0.4 log10FFU/ml,107 µM
C=CC(=O)Nc1cc(-n2c(=O)ccc3cnc4ccc(-c5cnn(C)c5)cc4c32)ccc1F,–,97%,4 log10FFU/ml,99%,4.5 min,4 log10FFU/ml,105 µM
C=CC(=O)N1CCc2ccc(-n3c(=O)n(C)c4cnc5ccc(-c6cnn(C)c6)cc5c43)cc21,–,94%,2.5 log10FFU/ml,99%,2 min,4 log10FFU/ml,79 µM
Cc1ccc(-n2c(=O)ccc3ccc4ccc(-c5ccc6ccncc6c5)cc4c32)cc1NC(=O)/C=C/CN(C)C,–,17%,3.3 log10FFU/ml,66%,6.3 min,4 log10FFU/ml,21 µM
C=CC(=O)Nc1cc(-n2c3c(ccc2=O)CCc2ccc(-c4cnn(C)c4)cc2-3)ccc1C,–,49%,0.5 log10FFU/ml,60%,–,1 log10FFU/ml,> 160 µM
C=CC(=O)N1CCc2ccc(-n3c(=O)ccc4cnc5ccc(-c6ccc(S(=O)(=O)NC(C)(C)C)cc6)cc5c43)cc21,–,81%,0 log10FFU/ml,100%,2.3 min,1.9 log10FFU/ml,13 µM
C=CC(=O)Nc1cc(-n2c(=O)ccc3cnc4ccc(-c5cnn(C)c5)cc4c32)ccc1C(=O)O,–,3%,0 log10FFU/ml,19%,–,0 log10FFU/ml,> 160 µM
C=CC(=O)Nc1cc(-n2c(=O)ccc3cnc4ccc(-c5cnn(C)c5)cc4c32)ccc1C(=O)N(C)C,–,4%,2 log10FFU/ml,93%,–,4 log10FFU/ml,83 µM
C=CC(=O)Nc1cc(-n2c(=O)ccc3cnc4ccc(-c5cnc6ccccc6c5)cc4c32)ccc1C,–,82%,2.7 log10FFU/ml,95%,1.3 min,4 log10FFU/ml,> 160 µM
C=CC(=O)Nc1cc(-n2c(=O)ccc3cnc4ccc(-c5cn[nH]c5)cc4c32)ccc1C,–,29%,0.8 log10FFU/ml,76%,6.5 min,4 log10FFU/ml,77 µM
Cc1c(NC(=O)c2ccc(C(C)(C)C)cc2)cccc1-c1cn(C)c(=O)c(Nc2ccc(C(=O)N3CCOCC3)cc2)n1,inactive,–,–,–,–,–,–
C=CC(=O)Nc1cc(-n2c(=O)ccc3ccc4ccc(-c5ccc6ccncc6c5)cc4c32)ccc1C,–,82%,1.9 log10FFU/ml,94%,9 min,4 log10FFU/ml,75 µM
C=CC(=O)N1CCc2ccc(N3C(=O)NCc4cnc5ccc(-c6cnn(C)c6)cc5c43)cc21,–,49%,0.1 log10FFU/ml,53%,2 min,0.8 log10FFU/ml,68 µM
C=CC(=O)Nc1cc(-n2c(=O)ccc3cnc4ccc(-c5ccc(NS(C)(=O)=O)cc5)cc4c32)ccc1C,inactive,–,–,–,–,–,–
C=CC(=O)Nc1cc(-n2c3c(ccc2=O)CCc2ccc(-c4ccc5ccncc5c4)cc2-3)ccc1C,–,77%,0.5 log10FFU/ml,88%,–,0.1 log10FFU/ml,> 160 µM
C=CC(=O)Nc1cc(-n2c(=O)ccc3cnc4ccc(-c5cnn(C)c5)cc4c32)ccc1OCCNC(C)=O,–,39%,1.1 log10FFU/ml,90%,–,4 log10FFU/ml,99 µM
C=CC(=O)Nc1cc(-n2c(=O)ccc3cnc4ccc(N5CCOCC5)cc4c32)ccc1C,–,0%,0.1 log10FFU/ml,23%,9 min,1.2 log10FFU/ml,103 µM
C=CC(=O)N1CCc2ccc(-n3c(=O)n(C)c4cnc5ccc(-c6ccc7ccncc7c6)cc5c43)cc21,–,77%,2 log10FFU/ml,98%,2 min,4 log10FFU/ml,126 µM
C=CC(=O)Nc1cc(-n2c(=O)ccc3ccc4ccc(-c5cn[nH]c5)cc4c32)ccc1C,–,39%,2 log10FFU/ml,79%,4 min,4 log10FFU/ml,29 µM
C=CC(=O)Nc1cc(-n2c(=O)ccc3cnc4ccc(-c5cnn(C)c5)cc4c32)ccc1C,–,40%,1 log10FFU/ml,34%,4.1 min,4 log10FFU/ml,> 160 µM
C=CC(=O)Nc1cc(-n2c(=O)ccc3cnc4ccc(-c5ccc(N)nc5)cc4c32)ccc1C,–,44%,0.8 log10FFU/ml,75%,6.4 min,4 log10FFU/ml,75 µM
